The values below come from ChEMBL document CHEMBL4261575, “Structure-guided approach identifies a novel class of HIV-1 ribonuclease H inhibitors: binding mode insights through magnesium complexation and site-directed mutagenesis studies” (Medchemcomm, 2018).

The subject of test [1] is Human immunodeficiency virus 1. Briefly: Antiviral activity against HIV1 assessed as inhibition of viral replication at 40 uM by cell-based assay. It is filed as functional, organism-based.
For test [2], the target named is Human immunodeficiency virus type 1 reverse transcriptase (Human immunodeficiency virus 1, UniProt Q72547, A502F). In words: Inhibition of HIV1 group M subtype B reverse transcriptase p66 A502F mutant RNase H activity using 18-nucleotide 3'-fluorescein-labeled RNA/5'-[…]-labeled DNA hybrid as substrate after 1 hr by fluorescence assay. Set-up: species or system HIV-1 group M. Summed up: (§1)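 Mutations were introduced into the p66 subunit of subtype B RT. Enzyme amounts were set within the linear range: R448A 37.5 ng, N474A 62.5 ng, A502F 100 ng, R557A 75 ng. Buffer was 50 mM Tris-HCl pH 7.8, 6 mM MgCl2, 1 mM DTT, 80 mM KCl, with 0.25 μM fluorescein/dabcyl hybrid and water-diluted inhibitor. Incubation 1 h at 37 °C, EDTA stop, read at 490/528 nm.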

Test [3] is described as follows: (§2) Binding affinity to Mg2+ assessed as hyperchromic effect at 3 x 10^-5 M to 8 x 10^-5 M by UV-Vis spectrophotometric method. In outline:
(§3)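 UV-vis titration with MgCl2 in a 1 cm quartz cuvette. MgCl2 was diluted in absolute ethanol to 13 stock solutions spanning 4 10–5 to 0.2 M. Spectra were followed for absorbance changes and isosbestic points. Each experiment was done in triplicate.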

Test [4] can be described thus: Selectivity ratio of IC50 for HIV1 group M subtype B reverse transcriptase p66 R448A mutant RNase H activity to IC50 for HIV1 reverse transcriptase RNase H activity.
The nature of test [5]: Selectivity ratio of IC50 for HIV1 group M subtype B reverse transcriptase p66 N474A mutant RNase H activity to IC50 for HIV1 reverse transcriptase RNase H activity.
Test [6] in a line: Selectivity ratio of IC50 for HIV1 group M subtype B reverse transcriptase p66 R557A mutant RNase H activity to IC50 for HIV1 reverse transcriptase RNase H activity.
Test [7] addresses Human immunodeficiency virus type 1 reverse transcriptase (Human immunodeficiency virus 1, UniProt Q72547, N474A). Briefly: Inhibition of HIV1 group M subtype B reverse transcriptase p66 N474A mutant RNase H activity using 18-nucleotide 3'-fluorescein-labeled RNA/5'-[…]-labeled DNA hybrid as substrate after 1 hr by fluorescence assay. Further details: species or system HIV-1 group M. Summed up:
as §1

Test [8] deals with Human immunodeficiency virus type 1 reverse transcriptase (Human immunodeficiency virus 1, UniProt Q72547). Briefly: Inhibition of HIV1 reverse transcriptase RNase H activity using 18-nucleotide 3'-fluorescein-labeled RNA/5'-[…]-labeled DNA hybrid as substrate after 1 hr by fluorescence assay. Summed up:
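Polymerase-independent RNase H assay with 20 ng wild-type RT in 50 mM Tris-HCl pH 7.8, 6 mM MgCl2, 1 mM DTT and 80 mM KCl. Substrate was 0.25 μM RNA/DNA hybrid with a fluorescein-labelled RNA and a dabcyl-labelled DNA. Inhibitor was diluted in water over increasing concentrations. Incubation 1 h at 37 °C, stopped with EDTA, read at 490/528 nm. IC50 was averaged over three independent experiments.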

A short description of test [9]: as §2. Summed up:
as §3
This is another data set of the same source.

A short description of test [10]: Binding affinity to Mg2+ at 3 x 10^-5 M to 8 x 10^-5 M by UV-Vis spectrophotometric method. In outline:
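UV-vis spectrophotometric titration of the compound in absolute ethanol with MgCl2, read in a quartz cuvette with a 1 cm path. MgCl2 was diluted in absolute ethanol to 13 stock solutions spanning 4 10–5 to 0.2 M (stock concentrations). Spectra were recorded across increasing Mg2+ levels, and isosbestic points were used to judge complexation equilibria. Each experiment was done in triplicate.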

Test [11] is described as follows: Selectivity ratio of IC50 for HIV1 group M subtype B reverse transcriptase p66 A502F mutant RNase H activity to IC50 for HIV1 reverse transcriptase RNase H activity.
Test [12] addresses Human immunodeficiency virus type 1 reverse transcriptase (Human immunodeficiency virus 1, UniProt Q72547, R448A). In words: Inhibition of HIV1 group M subtype B reverse transcriptase p66 R448A mutant RNase H activity using 18-nucleotide 3'-fluorescein-labeled RNA/5'-[…]-labeled DNA hybrid as substrate after 1 hr by fluorescence assay. Further details: species or system HIV-1 group M. Summed up:
as §1

Test [13] addresses Human immunodeficiency virus type 1 reverse transcriptase (Human immunodeficiency virus 1, UniProt Q72547, R557A). In words: Inhibition of HIV1 group M subtype B reverse transcriptase p66 R557A mutant RNase H activity using 18-nucleotide 3'-fluorescein-labeled RNA/5'-[…]-labeled DNA hybrid as substrate after 1 hr by fluorescence assay. Set-up: species or system HIV-1 group M. Summed up: as §1

Activity calls are given as the source filed them. No cut-off for these calls is given here.

On to `CCOc1cc(/C=C2\SC(=S)N(c3ccccc3)C2=O)cc([N+](=O)[O-])c1O`, for which, in [1], the inhibition entry was “inactive”. Further, the IC50 is 26.3 µM in [2]; 146 µM in test [7]; 12.8 µM in test [8]; 11.3 µM in [12]; 18.6 µM in test [13]. Also, the result in test [3], in [9] and in [10] was Active. The Ratio IC50 in [4] was found to be 0.9; in [5] it was 11.4; in test [6] it was 1.5; in test [11], 2.1.
